Screening results as filed in PubChem.
Most compounds without a hit are left out; they make up all but 4.1% or so of the library.
KCNQ1 pot: potentiates or activates the human KCNQ1 potassium channel; B-score at 10 µM; hit rate 0.35% among 310,000; P51787; CHO-K1 KCNQ1, thallium flux FluxOR fluorescence; active compounds read high;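 active means fluorescence ratio B-score, a plate-corrected score, at least three library SD, with initial intensity B-score within 5 SD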
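Material: CHO-K1 cells stably expressing KCNQ1. Medium: assay buffer for compound exposure, DMSO matched across wells. Reagent: K+/Tl+ depolarizing stimulus. Compound dosing: single-concentration screen. Times: 37 °C overnight plating, 90-min dark dye load, 20-min compound pretreatment. Technique: FluxOR Tl+ flux fluorescence.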
hERG protect: shields human hERG channel from block by proarrhythmic agents. Q12809. CHO-hERG, FluxOR thallium flux, dofetilide IC70 present. activation (rescue from dofetilide block), less the hit threshold, % at 10 µM. hit rate 0.51% among 310,000;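 active means activation above the mean of controls blocked by dofetilide plus 5 SD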;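 further: thallium influx through hERG after potassium depolarization seen as dye fluorescence rise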
KCNK9 block: inhibitors of human KCNK9 two-pore domain potassium channel; HEK293 KCNK9, FluxOR thallium flux fluorescence; active compounds read low; B-score at 10 µM; hit rate 1.2% among 310,000;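 active means ratio B-score over 3 SD below the library mean, with starting fluorescence within 5 SD of its mean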;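 further: negative B-score means less thallium flux so channel inhibition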
KCNQ1 block: inhibitors of human KCNQ1 potassium channel | CHO-K1 KCNQ1, FluxOR thallium flux fluorescence; active compounds read high | B-score at 10 µM | hit rate 1.3% among 310,000 | AID 2642;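 active means compounds whose thallium flux B-score, printed positive for inhibition, exceeds three library SD while starting fluorescence stays within three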;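 further: channel opened by potassium depolarization with thallium stimulus after 20 min compound exposure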
KCNK3 block: human KCNK3 channel inhibition, primary screen | B-score at 10 µM | O14649 | CHO-KCNK3 thallium flux, FluxOR fluorescence; active compounds read low | hit rate 0.84% among 340,000;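 active means B-score under library mean minus 4 SD, starting fluorescence ratio at most library mean plus 5 SD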;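 further: more negative B-score means stronger inhibition of thallium flux through KCNK3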
Cl transport mod: modulators of human KCC2 chloride dependent transport; AID 1456; hit rate 2.2% among 190,000; Q9H2X9; KCC2 cells, thallium flux FluoZin-2 fluorescence; B-score of Tl+ flux slope (higher = more flux/activation; lower = inhibition) at 10 µM;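 active means thallium flux slope and its plate-corrected score both differing from the plate sample mean at a set confidence after two filtering rounds, in either direction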;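 further: slope of fluorescence scaled to starting intensity during 10 to 20 s after thallium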
KCNK9 block conf: confirmation of human KCNK9 potassium channel inhibitors. shares compounds with KCNK9 block. HEK293 KCNK9 cells, FluxOR thallium flux fluorescence. inhibition, % at 10 µM. hit rate 43% among 4,900. AID 492992;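 active means thallium signal inhibited by more than 5 SD of the compound-free buffer control wells, on both duplicate plates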
Kir21 sel: tests whether KCNK9 modulators also affect mouse Kir2.1. Kir2.1 cells, FluxOR thallium flux fluorescence. shares compounds with KCNK9 block. AID 492993. inhibition, % at 10 µM. hit rate 4% among 4,900;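 active means thallium signal drop more than 5 SD beyond the mean of the no-compound control wells, seen in both duplicate plates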;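 further: signal is fluorescence rise after thallium addition divided by baseline fluorescence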
Target sequence (P35561 whole entry, looked up): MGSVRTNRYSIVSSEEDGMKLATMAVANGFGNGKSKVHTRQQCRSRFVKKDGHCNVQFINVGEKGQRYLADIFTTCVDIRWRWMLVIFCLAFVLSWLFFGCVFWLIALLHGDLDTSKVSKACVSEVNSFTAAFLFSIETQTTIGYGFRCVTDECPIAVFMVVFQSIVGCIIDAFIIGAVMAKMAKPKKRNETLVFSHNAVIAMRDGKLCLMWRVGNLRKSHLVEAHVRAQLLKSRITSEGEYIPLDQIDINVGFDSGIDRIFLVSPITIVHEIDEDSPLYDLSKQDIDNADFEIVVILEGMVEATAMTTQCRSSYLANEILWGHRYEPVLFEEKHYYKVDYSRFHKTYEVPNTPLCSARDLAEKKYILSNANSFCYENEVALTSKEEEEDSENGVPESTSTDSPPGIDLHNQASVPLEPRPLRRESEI
HEK293 Tl ctr: second check of KCNK9 modulator effects in non-induced HEK293 cells; AID 492997; FluxOR thallium flux; hit rate 40% among 4,900; inhibition, % at 10 µM; shares compounds with KCNK9 block;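 active means thallium signal drop beyond 5 SD of the untreated control mean, on both duplicate plates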
Each line names hits and unclear results; the compound was inactive in the other large screens (follow-up assays come after a bar, where shown).

CSc1ccc(C(=O)C2CCCN(Cc3cnc(SC)nc3)C2)cc1 (centres undefined)	none | KCNK9 block conf inactive | Kir21 sel inactive | HEK293 Tl ctr inactive
CSc1ncc(CN2CCCC(C(=O)c3sccc3C)C2)cn1 (centres undefined)	none | KCNK9 block conf inactive | Kir21 sel inactive | HEK293 Tl ctr inactive
Cc1nc(Cl)sc1C(=O)Nc1ccc2ccccc2c1	none
CN1C(=O)C[N+]([O-])=C(c2ccccc2)c2cc(Cl)ccc21	none (no result: KCNQ1 pot, hERG protect, KCNK9 block, KCNQ1 block, Cl transport mod)
O=C(CN1CC=C(c2ccccc2)CC1)Nc1cc(Cl)ccc1Cl	none | KCNK9 block conf inactive | Kir21 sel inactive | HEK293 Tl ctr inactive
COc1cc(CN2CCCC(C(=O)c3sccc3C)C2)cc(Cl)c1O (centres undefined)	none | KCNK9 block conf inactive | Kir21 sel inactive | HEK293 Tl ctr inactive
CCCOC(=O)Nc1ccc([As](=O)(O)O)cc1NC(=O)OCCC	none
FC(F)(F)c1cccc(-n2nnnc2C2(N3CCOCC3)CCCCC2)c1	KCNK9 block -10 | KCNK9 block conf 42% | Kir21 sel inactive | HEK293 Tl ctr 35%
COc1cc(CN2CC=C(c3ccc(F)cc3)CC2)cc(OC)c1	none (no result: Cl transport mod)
Cc1cc(O)c(CN2CC=C(c3ccccc3)CC2)cc1C(C)C	none (no result: Cl transport mod) | KCNK9 block conf inactive | Kir21 sel inactive | HEK293 Tl ctr inactive
Cc1ccsc1C(=O)C1CCCN(Cc2cccc(-n3cccn3)c2)C1 (centres undefined)	none (no result: Cl transport mod) | KCNK9 block conf inactive | Kir21 sel inactive | HEK293 Tl ctr inactive
O=C(c1ccc(Cl)cc1)C1CCCN(Cc2cccc3cccnc23)C1 (centres undefined)	none | KCNK9 block conf inactive | Kir21 sel inactive | HEK293 Tl ctr inactive
Cc1cc(C)cc(N2C(=O)/C(=C\c3ccc(N4CCN(C)CC4)o3)C(=O)NC2=S)c1	KCNK9 block -9.07, KCNQ1 block 10 | KCNK9 block conf 55.0% | Kir21 sel 34.0% | HEK293 Tl ctr 70.5%
O=C1CC(=O)N(c2cccc(C(F)(F)F)c2)C(=O)N1	none (no result: Cl transport mod)
Cc1cccc(C(O)(C(=O)O)c2ccccc2)c1 (centres undefined)	none (no result: KCNQ1 pot, hERG protect, KCNK9 block, KCNQ1 block, Cl transport mod)
COc1cccc2c1N=C1CCCC3CN(C(C)=O)CCC123 (centres undefined)	none (no result: KCNQ1 pot, hERG protect, KCNK9 block, KCNQ1 block, Cl transport mod)
CCc1ccc(N2C(=O)NC(=O)/C(=C/c3cccn3CCOc3ccc(C(C)CC)cc3)C2=O)cc1 (centres undefined)	none | KCNK9 block conf inactive | Kir21 sel inactive | HEK293 Tl ctr inactive
O=C(c1ccccc1F)c1cn(Cc2ccc(F)cc2)c2ccccc12	KCNK9 block -8.7 | KCNK9 block conf 50.0% | Kir21 sel inactive | HEK293 Tl ctr 33.5%
COc1ccc(CN(CCc2c[nH]c3ccccc23)Cc2ccc(OC)cc2)cc1	none (no result: KCNQ1 pot, hERG protect, KCNK9 block, KCNQ1 block, Cl transport mod)
COc1cc(C)c(CN2CC=C(c3ccc(F)cc3)CC2)cc1C	none (no result: Cl transport mod) | KCNK9 block conf inactive | Kir21 sel inactive | HEK293 Tl ctr inactive
Cc1ccc(-n2nc(C)c3c2NC(=O)CSC3c2ccc3c(c2)OCO3)cc1 (centres undefined)	KCNK9 block -13.2 | KCNK9 block conf 36.5% | Kir21 sel inactive | HEK293 Tl ctr 31.0%
COC(=O)C1=C(c2ccc(OC(F)(F)F)cc2)C[C@@H]2CC[C@H]1N2C(=O)NCCOc1ccc(OC)cc1	none (no result: KCNQ1 pot, hERG protect, KCNK9 block, KCNQ1 block, Cl transport mod)
Cc1ccc(CN2CCCC(C(=O)c3cccc(C(F)(F)F)c3)C2)o1 (centres undefined)	none (no result: Cl transport mod) | KCNK9 block conf inactive | Kir21 sel inactive | HEK293 Tl ctr inactive
O=C(Nc1ccc2ccccc2c1)c1nn(C23CC4CC(CC(C4)C2)C3)cc1Br	none (no result: Cl transport mod) | KCNK9 block conf inactive | Kir21 sel inactive | HEK293 Tl ctr inactive
CCC(=NCc1cc(OC)cc(OC)c1)c1c(O)n(C2CCCCC2)c(=O)[nH]c1=O	none
COc1ccc(C2SCC(=O)Nc3c2c(C)nn3-c2ccccc2)cc1 (centres undefined)	none
O=C(c1cc(F)ccc1F)C1CCCN(Cc2cccc(Cl)c2)C1 (centres undefined)	none | KCNK9 block conf inactive | Kir21 sel inactive | HEK293 Tl ctr inactive
COc1ccccc1N1CCN(C2CCCN(C(=O)COc3ccccc3Cl)C2)CC1 (centres undefined)	none (no result: Cl transport mod) | KCNK9 block conf inactive | Kir21 sel inactive | HEK293 Tl ctr inactive
Cc1ccc(C)c(OCc2cc(C(=O)N3C[C@H]4C[C@@H](C3)c3cccc(=O)n3C4)no2)c1	none (no result: Cl transport mod)
Cc1ccc(CN2CCCC(C(=O)c3sccc3C)C2)o1 (centres undefined)	none (no result: Cl transport mod) | KCNK9 block conf inactive | Kir21 sel inactive | HEK293 Tl ctr inactive
COc1cccc(C(=O)C2CCCN(Cc3ccc4nsnc4c3)C2)c1 (centres undefined)	none | KCNK9 block conf inactive | Kir21 sel inactive | HEK293 Tl ctr inactive
Cc1cc(OC(=O)N(C)C)nc(SCc2c(Cl)cccc2Cl)n1	none
Cc1ccsc1C(=O)C1CCCN(Cc2cc3ccccc3o2)C1 (centres undefined)	none | KCNK9 block conf inactive | Kir21 sel inactive | HEK293 Tl ctr inactive
OC(CN1CC=C(c2ccccc2)CC1)c1ccccc1 (centres undefined)	none (no result: Cl transport mod)
COC(=O)Cn1cc(C(=O)c2ccccc2F)c2ccccc21	none (no result: Cl transport mod)
Cc1ccc(O)c(C(=O)c2cc(C(=O)NCc3ccccc3)c(=O)n(Cc3ccccc3)c2)c1	KCNK9 block -10 | KCNK9 block conf 38% | Kir21 sel inactive | HEK293 Tl ctr 46%
COc1ccccc1OCC(=O)N1CCCC(N(C)Cc2ccccc2)C1 (centres undefined)	none (no result: Cl transport mod)
Oc1c(Cl)c(Cl)c(Cl)c(Cl)c1Cl	none (no result: Cl transport mod) | KCNK9 block conf inactive | Kir21 sel inactive | HEK293 Tl ctr inactive
COc1cccc(C(=O)C2CCCN(Cc3cccc(C)n3)C2)c1 (centres undefined)	none
Brc1ccc2[nH]cc(/C=N/N3CCCCC3)c2c1	none
Cc1ccc(NS(=O)(=O)c2ccc(OCC(=O)N3CCN(C)CC3)cc2)cc1	none (no result: Cl transport mod)
COC(=O)C1=C(c2ccc(F)cc2OCc2ccccc2)C[C@@H]2CC[C@H]1N2C(=O)N1CCCC1	none (no result: KCNQ1 pot, hERG protect, KCNK9 block, KCNQ1 block, Cl transport mod)
O=C(c1ccc2c(c1)OCO2)C1CCCN(Cc2c(F)cccc2Cl)C1 (centres undefined)	none (no result: Cl transport mod) | KCNK9 block conf inactive | Kir21 sel inactive | HEK293 Tl ctr inactive
CC1([N+](=O)[O-])COP(=O)(Nc2cccc(F)c2)OC1 (centres undefined)	none (no result: KCNQ1 pot, hERG protect, KCNK9 block, KCNQ1 block, Cl transport mod)
CCC(=NCc1cc(OC)cc(OC)c1)c1c(O)n(C)c(=O)n(C)c1=O	none
